These results are taken from ChEMBL document CHEMBL3046508, “Factors affecting the production of Trichoderma harzianum secondary metabolites during the interaction with different plant pathogens” (2009).

Activity calls are given as the source filed them. No cut-off for these calls is given here.

The test system of experiment [1] is Botrytis cinerea. The experiment in a line: Antifungal activity against Botryotinia fuckeliana assessed as growth inhibition at 0.01 to 200 ug/plug. The class given is functional, organism-based. A digest of the protocol: (§1)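 Plugs cut from actively growing colony margins (L. maculans UWA P11 grown on V8 agar; B. cinerea and P. cinnamomi kept on PDA) were placed centrally on one-fifth strength PDA plates. Purified compound dissolved in filter-sterilized EtOAc was applied on top of each plug and the solvent evaporated; a solvent-only control was included. Colony diameter (mm) was measured daily. Three replicates per treatment; experiment run twice.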

Experiment [2] relates to Phytophthora cinnamomi. The experiment in a line: Antifungal activity against Phytophthora cinnamomi assessed as growth inhibition at 0.01 to 200 ug/plug. The class given is functional, organism-based. A digest of the protocol:
as §1

The test system of experiment [3] is Plenodomus lingam. The experiment in a line: Antifungal activity against Leptosphaeria maculans isolate UWA P11 assessed as growth inhibition at 0.01 to 200 ug/plug. The class given is functional, organism-based. A digest of the protocol: as §1
Experiment [4] concerns Plenodomus lingam. The experiment in a line: Antifungal activity against Leptosphaeria maculans isolate UWA P11 assessed as growth inhibition at 1 to 100 ug/plug. The format is functional.
Experiment [5] deals with Phytophthora cinnamomi. Description: Antifungal activity against Phytophthora cinnamomi assessed as growth inhibition at 1 to 100 ug/plug. The format is functional.
For experiment [6], the system named is Phytophthora cinnamomi. The experiment in a line: Antifungal activity against Phytophthora cinnamomi assessed as growth inhibition at 100 ug/plug. The format is functional, organism-based. A digest of the protocol:
as §1

Experiment [7] concerns Plenodomus lingam. Description: Antifungal activity against Leptosphaeria maculans isolate UWA P11 assessed as growth inhibition at 100 ug/plug. The format is functional, organism-based. A digest of the protocol:
as §1

Experiment [8] deals with Phytophthora cinnamomi. Description: Antifungal activity against Phytophthora cinnamomi assessed as growth inhibition at 1 to 10 ug/plug. The class given is functional, organism-based. A digest of the protocol:
as §1

In experiment [9] the test system is Botrytis cinerea. The experiment in a line: Antifungal activity against Botryotinia fuckeliana assessed as growth inhibition at 1 to 10 ug/plug. The format is functional, organism-based. A digest of the protocol:
as §1

For experiment [10], the system named is Botrytis cinerea. Description: Antifungal activity against Botryotinia fuckeliana assessed as growth inhibition at 200 ug/plug. The format is functional. A digest of the protocol: as §1
For experiment [11], the system named is Phytophthora cinnamomi. The experiment in a line: Antifungal activity against Phytophthora cinnamomi assessed as growth inhibition at 200 ug/plug. The class given is functional. A digest of the protocol:
as §1

In experiment [12] the test system is Plenodomus lingam. Description: Antifungal activity against Leptosphaeria maculans isolate UWA P11 assessed as growth inhibition at 200 ug/plug. The class given is functional. A digest of the protocol:
as §1

For the compound `Cc1cc(O)c2c(c1)C(=O)c1ccccc1C2=O`, the “growth inhibition (GI)” value in the experiment on Botrytis cinerea [1], in the experiment on Phytophthora cinnamomi [2] and in the experiment on Plenodomus lingam [3] was “inactive” each time.
For `C/C=C/CC(C)C(=O)c1c(O)c(OC)c(OC)[nH]c1=O` (stereo not given) [HARZIANOPYRIDONE], the “growth inhibition (GI)” value in the experiment on Plenodomus lingam [4] and in the experiment on Phytophthora cinnamomi [5] was 100% throughout.
As for `C/C=C/C=C/CC1=C(CC(C)=O)C(=O)OC1`, the “growth inhibition (GI)” value with Phytophthora cinnamomi [6] and with Plenodomus lingam [7] was “Active” each time.
In the case of `Cc1cc(O)c2c(c1)C(=O)c1cccc(O)c1C2=O`, the “growth inhibition (GI)” value in the experiment with Botrytis cinerea [1], in the experiment with Phytophthora cinnamomi [2] and with Plenodomus lingam [3] was “inactive” throughout.
As for `C/C=C/C=C/C1=CC2=CC(=O)[C@](C)(OC(=O)[C@H](C)O)C(=O)C2=CO1`, the “growth inhibition (GI)” value in the experiment with Phytophthora cinnamomi [8] and with Botrytis cinerea [9] was “Active” throughout.
Turning to `C/C=C/C=C/CC1=C(CC(C)O)C(=O)OC1` (stereo not given) [HARZIANOLIDE], the “growth inhibition (GI)” value with Botrytis cinerea [10], with Phytophthora cinnamomi [11] and with Plenodomus lingam [12] was below 25% each time.
